Active and inactive are the calls of the source. The rule behind the calls is not given here.
Assays:
HeLa [1] = test: Cytotoxicity against human HeLa cells at 50 uM after 48 hrs by MTS assay; format: functional, cell-based
Method in brief: (§1)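 Cells seeded at 2−5 × 10^3 per well by growth rate and allowed to attach overnight. Medium then replaced with medium holding test compound or 0.1% DMSO, made by serial dilution of 100 mM DMSO stocks. Incubated 48 h at 37 °C in humidified 5% CO2. MTS added, 90 min at 37 °C in the dark, absorbance read at 490 nm. Run in triplicate.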

HCT-116 [2] = test: Cytotoxicity against human HCT116 cells at 50 uM after 48 hrs by MTS assay; format: functional, cell-based; method in brief: as §1
A549 [3] = test: Cytotoxicity against human A549 cells at 50 uM after 48 hrs by MTS assay; format: functional, cell-based; method in brief: as §1
MCF7 [4] = test: Cytotoxicity against human MCF7 cells at 50 uM after 48 hrs by MTS assay; format: functional, cell-based; method in brief: as §1
T-24 = test: Cytotoxicity against human T24 cells at 50 uM after 48 hrs by MTS assay; format: functional, cell-based; method in brief: as §1
HCT-116 [5] = test: Induction of autophagy in human HCT116 cells assessed as increase in ratio of LC3-II to actin expression at 5 uM after 2 hrs by Western blot analysis relative to control; format: functional
Method in brief: (§2)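 HCT116 colon carcinoma cells were grown in RPMI-1640 with fetal bovine serum and antibiotics, split overnight to 50% confluence, then dosed. Cells were lysed in 50 mM Tris-HCl pH 7.4, 2 mM EDTA, 2 mM EGTA, 1 mM DTT, 1% Triton X-100 and protease inhibitors. SDS-PAGE and PVDF blot used polyclonal anti-LC3, anti-actin and ECL. LC3-II/actin was measured by densitometry, representative of three experiments.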

HCT-116 [6] = test: Induction of autophagy in human HCT116 cells transfected with plasmid expressing GFP-LC3 at 10 uM by DAPI staining based fluorescence microscopy; format: functional, cell-based
Method in brief: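 HCT116 cells transfected with a GFP-LC3 plasmid. Transfection was 12 h by the legend and 24 h by the methods. Cells then incubated at 37 °C in RPMI-1640 with test compound or 1/1000 DMSO, fixed and stained with DAPI. GFP-LC3 puncta imaged by confocal fluorescence microscopy.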

[7] = Cytotoxicity against human T24 cells after 48 hrs by MTS assay; format: functional, cell-based; conditions: T-24, 48 h; method in brief: as §1
A549 [8] = test: Cytotoxicity against human A549 cells after 48 hrs by MTS assay; format: functional, cell-based; conditions: A549, 48 h; method in brief: as §1
MCF7 [9] = test: Cytotoxicity against human MCF7 cells after 48 hrs by MTS assay; format: functional, cell-based; conditions: MCF7, 48 h; method in brief: as §1
HCT-116 [10] = test: Cytotoxicity against human HCT116 cells after 48 hrs by MTS assay; format: functional, cell-based; conditions: HCT-116, 48 h; method in brief: as §1
HCT-116 [11] = test: Induction of autophagy in human HCT116 cells assessed as increase in ratio of LC3-II to actin expression at 10 uM after 2 hrs by Western blot analysis relative to control; format: functional; method in brief: as §2
HCT-116 [12] = test: Induction of autophagy in human HCT116 cells assessed as increase in ratio of LC3-II to actin expression at 2.5 uM after 2 hrs by Western blot analysis relative to control; format: functional; method in brief: as §2
HCT-116 [13] = test: Induction of autophagy in human HCT116 cells assessed as accrual of membrane vacuoles and autophagosome-like structure with double-membrane sturctures formation at 10 uM after 2 hrs by electron microscopy; format: functional, cell-based
Method in brief: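 HCT116 cells in RPMI-1640 treated 2 h. Cells washed three times with PBS, trypsinized and pelleted. Pellets fixed overnight in 4% paraformaldehyde at 4 °C, postfixed 1 h at room temperature in 1% OsO4 in cacodylate buffer, dehydrated stepwise in ethanol, rinsed in propylene oxide and embedded in Spurr resin. Thin sections examined by transmission electron microscopy.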

HeLa [14] = test: Cytotoxicity against human HeLa cells after 48 hrs by MTS assay; format: functional, cell-based; method in brief: as §1

SMILES	Activity (HeLa [1])	Activity (HCT-116 [2])	Activity (A549 [3])	Activity (MCF7 [4])	Activity (T-24)	Ratio (HCT-116 [5])	Activity (HCT-116 [6])	IC50 [7] [µM]	IC50 (A549 [8]) [µM]	IC50 (MCF7 [9]) [µM]	IC50 (HCT-116 [10]) [µM]	Ratio (HCT-116 [11])	Ratio (HCT-116 [12])	Activity (HCT-116 [13])	IC50 (HeLa [14]) [µM]
C[C@H](CO)[C@H]1CC(=O)[C@@H]2[C@H]3OCC4=C3[C@@](C)(CCC4=O)CC[C@]12C	inactive	inactive	inactive	inactive	inactive										
CC1=C2C=C3C(=O)C(O)=C([C@H](C)CO)[C@@]3(C)CC[C@]2(C)C[C@@H](O)C1=O	inactive	inactive	inactive	inactive	inactive										
CC(C)C1=C(O)C(=O)C2=CC3=C(CO)C(=O)[C@H](O)C[C@@]3(C)CC[C@@]21C	inactive	inactive	inactive	inactive	inactive										
CC(C)C1=C(O)C(=O)C2=CC3=C(CCC4=C5CC6=C(O)C(=O)[C@H](C(C)C)[C@@]6(C)CC[C@]5(C)C[C@@H](O)C4=O)C(=O)[C@H](O)C[C@@]3(C)CC[C@@]21C						1.3	Active	8.16	29.7	46.1	21.3	1.4	1.2	Active	19.3
CC(C)[C@H]1CC(=O)C2=CC3=C(CO)C(=O)C(O)=C[C@@]3(C)CC[C@@]21C	inactive	inactive	inactive	inactive	inactive										
CC(C)C1=C(O)C(=O)C2=CC3=C(CCC4=C5C=C6C(=O)C(O)=C(C(C)C)[C@@]6(C)CC[C@]5(C)C[C@@H](O)C4=O)C(=O)[C@H](O)C[C@@]3(C)CC[C@@]21C	inactive	inactive	inactive	inactive	inactive										
